Screening data (PubChem)
This excerpt belongs to a sample that is enriched for hits.
T cruzi HTS: blocks T. cruzi growth inside host cells. intracellular Trypanosoma cruzi in host cells, plate reader. activity score (inhibition), % at 5.01 µM. 22,000 compounds, 4.9% hits; in the data active = activity score above about 55%;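 also: parasites and compound incubated about four days before reading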
INS-1E ATP HTS: INS-1E beta cell protection from cytokine death. 20,000 compounds, 0.1% hits. INS-1E cytokine-induced death, ATP luminescence, 48 h; normalised: neutral wells 0, positive control 100. protection from cytokine-induced ATP loss, % at 10 µM;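 active = mean replicate protection from cytokine-induced ATP loss at least 50% and at least 75% of replicates each reaching 50%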
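assay system = INS-1E rat insulinoma cells | amount = 8000 cells per well | medium = phenol-red-free RPMI with 5% fetal bovine serum | doses = one compound concentration, pin transfer | timing = 48 h cytokine plus compound treatment, 10 min reagent incubation | also added = IL-1β, TNF-α and IFN-γ cytokine mix | signal = CellTiter-Glo luminescence measuring cellular ATP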
A1 apoptosis 2: A1 inhibition read as caspase activation. AID 2465. caspase activation, % (test concentration not listed). 24,000 tested, under 10 active. MEF A1-2A-BIM cells, caspase-Glo luminescence, 3 h; percent of clofoctol response, DMSO zero; in the data active = caspase activation above about 5.9%
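Test system – A1-2A-BIM-expressing MEF cells · Input – 2500 cells/well · Medium – RPMI-1640 growth medium with 10% FBS · Compound dosing – 50 nL pinned compound · Timing – 3 h compound exposure at 37 °C · Technique – Caspase-Glo luminescence (DEVD substrate) · Evaluation – Caspase-3/7 activity from luminescence increase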
A number is an active result; – = inactive; ? = inconclusive; · = not tested or not shown.

SMILES | T cruzi HTS | INS-1E ATP HTS | A1 apoptosis 2
C[C@H]1CN([C@@H](C)CO)C(=O)c2cc(N(C)C)ccc2O[C@@H]1CN(C)Cc1ccncc1 | – | – | –
O[C@@H](Cc1ccccc1)[C@@H](/C=C/C1CC1)N(CC#Cc1ccccc1)Cc1ccccc1Br | · | · | –
COc1ccc(CN(C)C[C@H]2Oc3ccc(NC(=O)c4ccncc4)cc3CC(=O)N([C@H](C)CO)C[C@H]2C)cc1 | · | · | –
C[C@@H]1CCCCO[C@@H](CN(C)Cc2ccc3c(c2)OCO3)[C@H](C)CN([C@H](C)CO)C(=O)c2cc(NS(=O)(=O)c3ccccc3)ccc2O1 | · | · | –
CC(C)NC(=O)N(C)C[C@H]1OCCCC[C@@H](C)Oc2ccc(NC(=O)Nc3ccccc3)cc2C(=O)N([C@@H](C)CO)C[C@H]1C | · | · | –
COc1ccc(S(=O)(=O)Nc2ccc3c(c2)CC(=O)N([C@H](C)CO)C[C@@H](C)[C@H](CN(C)CC2CCCCC2)O3)cc1 | 59 | – | –
Cc1ccc(S(=O)(=O)Nc2ccc3c(c2)CC(=O)N([C@@H](C)CO)C[C@H](C)[C@@H](CN(C)Cc2ccc(Cl)c(Cl)c2)O3)cc1 | 75 | – | –
COc1ccc(CN(C)C[C@@H]2Oc3c(NC(=O)Nc4c(C)noc4C)cccc3C(=O)N([C@@H](C)CO)C[C@@H]2C)cc1 | – | – | –
C[C@H]1CN([C@@H](C)CO)C(=O)c2cccc(NC(=O)c3cnccn3)c2O[C@H]1CN(C)Cc1ccc(-c2ccccc2)cc1 | – | – | ·
C[C@@H]1CN([C@H](C)CO)C(=O)Cc2cc(NC(=O)Nc3ccc(C(F)(F)F)cc3)ccc2O[C@@H]1CN(C)Cc1ccc(C(=O)Nc2ccccc2N)cc1 | 83 | – | –
C[C@@H]1CN([C@H](C)CO)C(=O)Cc2cc(NS(=O)(=O)c3ccc(Cl)cc3)ccc2O[C@H]1CN(C)Cc1ccc(C(F)(F)F)cc1 | 64 | – | –
C[C@@H]1CN([C@H](C)CO)C(=O)c2cc(NC(=O)Cc3cn(C)c4ccccc34)ccc2O[C@@H]1CN(C)C(=O)Nc1ccc(C(F)(F)F)cc1 | 81 | – | ·
C[C@@H]1CN([C@H](C)CO)C(=O)c2cc(NS(=O)(=O)c3ccc(Cl)cc3)ccc2O[C@@H]1CN(C)Cc1ccc(Oc2ccccc2)cc1 | – | – | ·
C[C@@H]1CN([C@H](C)CO)C(=O)c2cc(NC(=O)Nc3ccc(C(F)(F)F)cc3)ccc2O[C@@H]1CN(C)C(=O)Nc1ccc(C(F)(F)F)cc1 | – | – | ·
Cc1ccc(S(=O)(=O)N(C)C[C@H]2Oc3ccc(NC(=O)Nc4c(C)noc4C)cc3C(=O)N([C@H](C)CO)C[C@H]2C)cc1 | – | – | –
C[C@H](CO)N1C[C@H](C)[C@@H](CN(C)Cc2ccc3c(c2)OCO3)Oc2c(NC(=O)Nc3cccc4ccccc34)cccc2C1=O | – | – | –
O=C(NC1CC1)[C@@H]1c2ccccc2C(=O)N(CC23CC4CC(CC(C4)C2)C3)[C@H]1c1ccc(CO)cc1 | · | · | –
C[C@@H]1CN([C@H](C)CO)C(=O)Cc2cc(NS(=O)(=O)c3ccc(Cl)cc3)ccc2O[C@@H]1CN(C)Cc1ccc(C(F)(F)F)cc1 | – | – | –
CNC[C@@H]1Oc2ccc(NC(=O)c3ccncc3)cc2CC(=O)N([C@@H](C)CO)C[C@@H]1C | – | – | –
C[C@@H]1CN([C@H](C)CO)C(=O)c2cccc(NC(=O)c3ccncc3)c2O[C@@H]1CN(C)Cc1ccccc1 | – | – | –
C[C@H]1CN([C@@H](C)CO)C(=O)Cc2cc(NC(=O)Nc3ccc(F)cc3)ccc2O[C@@H]1CN(C)Cc1ccc(Cl)c(Cl)c1 | ? | – | ·
C[C@@H]1CN([C@H](C)CO)C(=O)c2cccc(NC(=O)Nc3cccc4ccccc34)c2O[C@H]1CN(C)C(=O)Nc1ccccc1 | – | – | ·
COc1ccc(S(=O)(=O)Nc2ccc3c(c2)C(=O)N([C@H](C)CO)C[C@@H](C)[C@@H](CN(C)C(=O)Nc2cccc4ccccc24)O3)cc1 | – | – | –
C[C@@H]1CN([C@H](C)CO)C(=O)c2cc(NS(=O)(=O)c3ccc(F)cc3)ccc2O[C@@H](C)CCCCO[C@@H]1CN(C)CC1CCCCC1 | · | · | –
C[C@H]1CN([C@@H](C)CO)C(=O)c2cc(NC(=O)Nc3ccc4c(c3)OCO4)ccc2O[C@@H]1CN(C)Cc1ccc2c(c1)OCO2 | – | – | –
SMILES | T cruzi HTS | INS-1E ATP HTS | A1 apoptosis 2
C[C@@H]1CN([C@@H](C)CO)C(=O)c2cccc(NC(=O)c3nc4ccccc4s3)c2O[C@@H]1CN(C)C(=O)Nc1ccc2c(c1)OCO2 | – | – | –
C[C@H](CO)N1C[C@H](C)[C@H](CN(C)Cc2ccc(Cl)c(Cl)c2)Oc2ccc(NS(=O)(=O)c3ccc(Cl)cc3)cc2CC1=O | – | – | ·
C[C@H](CO)N1C[C@H](C)[C@H](CN(C)Cc2ccc(Cl)c(Cl)c2)Oc2c(NC(=O)Nc3ccc4c(c3)OCO4)cccc2C1=O | 82 | – | ·
C[C@@H]1CN([C@H](C)CO)C(=O)c2cc(N(C)C)ccc2O[C@@H]1CN(C)CC1CCCCC1 | – | – | ·
C[C@H](CO)N1C[C@H](C)[C@H](CN(C)Cc2cccc(C(F)(F)F)c2)Oc2ncc(-c3cccc(F)c3)cc2C1=O | 65 | · | –
C[C@H]1CN([C@@H](C)CO)C(=O)Cc2cc(NS(=O)(=O)c3ccc(Cl)cc3)ccc2O[C@H]1CN(C)CC1CCCCC1 | 73 | – | –
C[C@H]1CN([C@@H](C)CO)C(=O)Cc2cc(NC(=O)c3ccncc3)ccc2O[C@H]1CN(C)Cc1ccc(-c2ccccc2)cc1 | 78 | – | ·
C[C@@H]1CCCCO[C@@H](CN(C)Cc2ccc(C(F)(F)F)cc2)[C@@H](C)CN([C@H](C)CO)C(=O)c2cc(NC(=O)Nc3ccc(F)cc3)ccc2O1 | 79 | – | ·
C[C@H](CO)N1C[C@H](C)[C@@H](CN(C)S(=O)(=O)c2ccc(F)cc2)Oc2c(NC(=O)Nc3ccc4c(c3)OCO4)cccc2C1=O | – | – | –
C[C@@H]1CN([C@H](C)CO)C(=O)Cc2cc(NS(=O)(=O)c3ccc(Cl)cc3)ccc2O[C@H]1CN(C)CC1CCCCC1 | 65.5 | – | –
C[C@@H]1CN([C@@H](C)CO)C(=O)Cc2cc(NS(=O)(=O)c3cccs3)ccc2O[C@H]1CN(C)S(=O)(=O)c1ccc(Cl)cc1 | · | · | –
C[C@@H]1CN([C@H](C)CO)C(=O)c2cc(NS(=O)(=O)c3ccc(Cl)cc3)ccc2O[C@H]1CN(C)C(=O)NC1CCCCC1 | – | – | –
C[C@H]1CN([C@@H](C)CO)C(=O)c2cccc(NC(=O)c3cnccn3)c2O[C@H]1CN(C)Cc1ccc(C(=O)Nc2ccccc2N)cc1 | 67 | – | –
CNC[C@H]1Oc2ccc(NS(=O)(=O)c3ccc(Cl)cc3)cc2CC(=O)N([C@H](C)CO)C[C@@H]1C | · | · | –
C[C@@H]1CN([C@@H](C)CO)C(=O)c2cc(NC(=O)Nc3ccc(C(F)(F)F)cc3)ccc2O[C@@H]1CN(C)S(=O)(=O)c1ccccc1 | – | – | –
